Measured values published in ChEMBL document CHEMBL1143671, “Antibacterial nicotinamide adenine dinucleotide synthetase inhibitors: amide- and ether-linked tethered dimers with alpha-amino acid end groups” (J Med Chem, 2007).
In brackets after ≈: the same amount, converted by molar mass. Activity calls are given as the source filed them. The calls are words filed in the database; no cut-off is given here.

How the values were obtained:
[1] = Inhibition of yeast alcohol dehydrogenase by fluorescence based assay; parameters: species or system Saccharomyces cerevisiae
In short: (§1)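 Yeast ADH 2.5 µg/mL in 60 mM HEPPS pH 8.5 with 0.5 mM NH4Cl, 20 mM KCl, 10 mM MgCl2, 60 mM ethanol, 2.5% DMSO and 0–0.01% Triton X-100. Started with 0.75 mM β-NAD and stopped with 1.2 M guanidine·HCl after 2 min. NADH fluorescence read at 355 nm excitation / 460 nm emission, pre-NAD blank subtracted. Triplicate points; IC50 averaged over two experiments.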

Bacillus subtilis [2] = test: (§2) Inhibition of Bacillus subtilis NAD synthetase in presence of 0.01% Triton X-100 by fluorescence based assay
In short: (§3)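 B. subtilis NAD synthetase, overexpressed and purified, 2.0 µg/mL. Coupled to yeast ADH (40 µg/mL) with 1% EtOH at pH 8.5: 58.5 mM HEPPS, 18.5 mM NH4Cl, 19.5 mM KCl, 9.75 mM MgCl2, 0.1 mM NaAD, 2.5% DMSO. No BOG; 0–0.01% Triton X-100. Started with 0.2 mM ATP. NADH read by fluorescence. Triplicate points; IC50 averaged over two experiments.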

Saccharomyces cerevisiae [3] = test: (§4) Inhibition of yeast alcohol dehydrogenase in presence of 0.001% Triton X-100 by fluorescence based assay; in short: as §1
Saccharomyces cerevisiae [4] = test: (§5) Inhibition of yeast alcohol dehydrogenase in presence of 0.01% Triton X-100 by fluorescence based assay; in short: as §1
[5] = Inhibition of Bacillus subtilis NAD synthetase by fluorescence based assay; in short: as §3
Bacillus subtilis [6] = test: (§6) Inhibition of Bacillus subtilis NAD synthetase in presence of 0.001% Triton X-100 by fluorescence based assay; in short: as §3
Bacillus subtilis [7] = test: Antibacterial activity against Bacillus subtilis ATCC 14289; assay type: functional
In short: (§7)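 Broth tube dilution MIC. Bacteria subcultured from stock onto agar and grown overnight at 37 ± 2 °C in ambient air. Overnight cultures went into broth adjusted to about 5 × 10⁸ CFU/mL. Inhibitor started at 50 µg/mL with doubling dilutions over 10 tubes in duplicate. Each tube received 0.01 mL of challenge broth.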

Staphylococcus aureus [8] = test: Antibacterial activity against Staphylococcus aureus ATCC 29213; assay type: functional; in short: as §7
[9] = as §2; in short: as §3
[10] = as §4; parameters: species or system Saccharomyces cerevisiae; in short: as §1
Pseudomonas aeruginosa = test: Antibacterial activity against Pseudomonas aeruginosa ATCC 27853; assay type: functional; in short: as §7
[11] = as §5; parameters: species or system Saccharomyces cerevisiae; in short: as §1
Staphylococcus aureus [12] = test: Antibacterial activity against methicillin-resistant Staphylococcus aureus ATCC 33591; assay type: functional
In short: as §7, with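 “MIC, performed by a contract lab.” for “MIC.”, “Bacteria were” for “Bacteria”, “in” for “with”, “dilutions,” for “dilutions over”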

[13] = as §6; in short: as §3

Row | Compound | IC50 [5] [µM] | MIC (Bacillus subtilis [7]) [µM] | MIC (Staphylococcus aureus [8]) [µM] | MIC (Staphylococcus aureus [12]) [µM] | other results
1 | Clc1ccccc1C(c1ccccc1)(c1ccccc1)n1ccnc1 [CLOTRIMAZOLE] | > 1500 |  |  |  | IC50 [1]: 96.5 µM; Activity (Bacillus subtilis [2]): inactive; Activity (Saccharomyces cerevisiae [3]): inactive; Activity (Saccharomyces cerevisiae [4]): inactive; Activity (Bacillus subtilis [6]): inactive
2 | C[N+](C)(C)[C@@H](Cc1ccccc1)C(=O)NCCCCCCCCOc1ccc(OCc2ccccc2)cc1 | 40 | 0.39 | 0.78 | 0.78 | IC50 [1]: > 1500 µM; IC50 [9]: 104 µM; IC50 [10]: > 1500 µM; MIC (Pseudomonas aeruginosa): > 50 µM; IC50 [11]: > 1500 µM; IC50 [13]: 27.8 µM
3 | C[N+](C)(C)[C@@H](Cc1c[nH]c2ccccc12)C(=O)OCCCCCCCCOc1ccc(OCc2ccccc2)cc1 | 19 |  |  |  | 
4 | CC1(C)S[C@@H]2[C@H](NC(=O)[C@H](N)c3ccccc3)C(=O)N2[C@H]1C(=O)O [AMPICILLIN] |  | 0.2 (≈ 0.0699 µg/mL) |  | > 50 | 
5 | C[N+](C)(C)c1ccc(CC(=O)OCCCCCCCCOc2ccc(OCc3ccccc3)cc2)cc1 | 41 | 2 | 9.4 | 6.2 | MIC (Pseudomonas aeruginosa): > 50 µM
6 | CO[C@H]1/C=C/O[C@@]2(C)Oc3c(C)c(O)c4c(O)c(c(/C=N/N5CCN(C)CC5)c(O)c4c3C2=O)NC(=O)/C(C)=C\C=C\[C@H](C)[C@H](O)[C@@H](C)[C@@H](O)[C@@H](C)[C@H](OC(C)=O)[C@@H]1C [RIFAMPIN] |  | 1.5 (≈ 1.23 µg/mL) |  |  | 
7 | C[N+](C)(C)[C@@H](Cc1ccc(O)cc1)C(=O)OCCCCCCCCOc1ccc(OCc2ccccc2)cc1 | 53 | 1.56 |  | 3.13 | 
8 | N=C(N)N[C@H](C(=O)NCCCCCCCCOc1ccc(OCc2ccccc2)cc1)c1ccccc1 | 19 | 1.56 (≈ 0.784 µg/mL) |  | 1.56 (≈ 0.784 µg/mL) | 
9 | C[N+](C)(C)[C@H](COCCCCCCCCOc1ccc(OCc2ccccc2)cc1)Cc1ccccc1 | 21 | 0.39 | 0.78 | 1.56 | MIC (Pseudomonas aeruginosa): > 50 µM
10 | C[C@H]1c2cccc(O)c2C(=O)C2=C(O)[C@]3(O)C(=O)C(C(N)=O)=C(O)[C@@H](N(C)C)[C@@H]3[C@@H](O)[C@@H]21 [DOXYCYCLINE] |  | 1.56 (≈ 0.693 µg/mL) | 1.56 (≈ 0.693 µg/mL) | > 30 | 
11 | N=C(N)N[C@@H](Cc1ccccc1)C(=O)NCCCCCCCCOc1ccc(OCc2ccccc2)cc1 | 12 | 3.13 (≈ 1.62 µg/mL) |  | 1.56 (≈ 0.806 µg/mL) | 
12 | COc1cccc(OC)c1C(=O)N[C@@H]1C(=O)N2[C@@H]1SC(C)(C)[C@@H]2C(=O)O [METHICILLIN] |  |  | 1 (≈ 0.38 µg/mL) | 32 (≈ 12.2 µg/mL) | 
13 | C[N+](C)(C)[C@H](COCCCCCCCCOc1ccc(OCc2ccccc2)cc1)c1ccccc1 | 38 | 0.78 |  | 3.13 | 
14 | N=C(N)N[C@H](COCCCCCCCCOc1ccc(OCc2ccccc2)cc1)Cc1ccccc1 | 11 | 3.13 (≈ 1.58 µg/mL) |  | 0.78 (≈ 0.393 µg/mL) | 
15 | O=C(O)c1cn(C2CC2)c2cc(N3CCNCC3)c(F)cc2c1=O [CIPROFLOXACIN] |  | 0.5 (≈ 0.166 µg/mL) |  | 0.5 (≈ 0.166 µg/mL) | 
16 | C[N+](C)(C)[C@H](C(=O)NCCCCCCCCOc1ccc(OCc2ccccc2)cc1)c1ccccc1 | 45 | 1.56 |  | 1.56 | 
17 | C[N+](C)(C)[C@@H](Cc1ccccc1)C(=O)OCCCCCCCCOc1ccc(OCc2ccccc2)cc1 | 22 | 0.78 | 0.78 | 0.78 | IC50 [1]: 27 µM; IC50 [9]: 37 µM; IC50 [10]: 69 µM; MIC (Pseudomonas aeruginosa): > 50 µM; IC50 [11]: 266 µM; IC50 [13]: 16.5 µM
18 | N=C(N)N[C@H](COCCCCCCCCOc1ccc(OCc2ccccc2)cc1)c1ccccc1 | 11 | 3.13 (≈ 1.53 µg/mL) |  | 0.78 (≈ 0.382 µg/mL) | 
